In article PMC4011915 (mAbs, 2014):
Blank lines part the entries; values can stand above or below the molecule they belong to.

Test system: 9F mAb
Experiment: Immunoblot of 3xFLAG-tagged aldolase C fragments in Neuro2a lysates with 9F mAb
Format: binding, mouse
Conditions: Neuro2a total protein lysates; 15% SDS-PAGE; 9F 1:1000; ECL
Outline: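 Neuro2a cells were plated without antibiotics to reach 70–90% confluence, transfected with lipofectamine 2000, given fresh medium at 6h and grown 48h at 37 °C. Lysis was 30 min on ice in 50mM Tris-HCl pH 7.5, 150mM NaCl, 0.1% Triton X-100 and 0.5 mM PMSF, cleared at 16000xg. Blots went onto nitrocellulose, blocked 1h in 5% milk/T-PBS. Primary 1h RT or overnight 4 °C; HRP anti-mouse 1:5000, 45min. α-tubulin loading control.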

B1: Clone 1B: 3xFLAG-tagged human aldolase C aa 101-210, 16 kDa (protein, UniProt P09972 101-210, looked up, fragment)
chain: KGIVVGIKVDKGVVPLAGTDGETTTQGLDGLSERCAQYKKDGADFAKWRCVLKISERTPSALAILENANVLARYASICQQNGIVPIVEPEILPDGDHDLKRCQYVTEKVL
modifications: 3xFLAG tag
- recognition of 3xFLAG-tagged aldolase C fragment by 9F mAb: detected Clone 1A (15kDa) but not Clone 1B

- recognition of 3xFLAG-tagged aldolase C fragment by 9F mAb: recognized
B2: Clone 1: 3xFLAG-tagged human aldolase C aa 1-210, 26 kDa (protein, UniProt P09972 1-210, looked up, fragment)
chain: MPHSYPALSAEQKKELSDIALRIVAPGKGILAADESVGSMAKRLSQIGVENTEENRRLYRQVLFSADDRVKKCIGGVIFFHETLYQKDDNGVPFVRTIQDKGIVVGIKVDKGVVPLAGTDGETTTQGLDGLSERCAQYKKDGADFAKWRCVLKISERTPSALAILENANVLARYASICQQNGIVPIVEPEILPDGDHDLKRCQYVTEKVL
modifications: 3xFLAG tag

- recognition of 3xFLAG-tagged aldolase C fragment by 9F mAb: recognized
B3: full-length: 3xFLAG-tagged human aldolase C aa 1-364, 43 kDa (protein, UniProt P09972 1-364, looked up)
chain: MPHSYPALSAEQKKELSDIALRIVAPGKGILAADESVGSMAKRLSQIGVENTEENRRLYRQVLFSADDRVKKCIGGVIFFHETLYQKDDNGVPFVRTIQDKGIVVGIKVDKGVVPLAGTDGETTTQGLDGLSERCAQYKKDGADFAKWRCVLKISERTPSALAILENANVLARYASICQQNGIVPIVEPEILPDGDHDLKRCQYVTEKVLAAVYKALSDHHVYLEGTLLKPNMVTPGHACPIKYTPEEIAMATVTALRRTVPPAVPGVTFLSGGQSEEEASFNLNAINRCPLPRPWALTFSYGRALQASALNAWRGQRDNAGAATEEFIKRAEVNGLAAQGKYEGSGEDGGAAAQSLYIANHAY
modifications: full-length 3xFLAG tag

- recognition of 3xFLAG-tagged aldolase C fragment by 9F mAb: detected
B4: Clone 1A: 3xFLAG-tagged human aldolase C aa 1-100, 15 kDa (protein, UniProt P09972 1-100, looked up, fragment)
chain: MPHSYPALSAEQKKELSDIALRIVAPGKGILAADESVGSMAKRLSQIGVENTEENRRLYRQVLFSADDRVKKCIGGVIFFHETLYQKDDNGVPFVRTIQD
modifications: 3xFLAG tag

- recognition of 3xFLAG-tagged aldolase C fragment by 9F mAb: absence of ECL signal
B5: Clone 2: 3xFLAG-tagged human aldolase C aa 101-300, 25 kDa (protein, UniProt P09972 101-300, looked up, fragment)
chain: KGIVVGIKVDKGVVPLAGTDGETTTQGLDGLSERCAQYKKDGADFAKWRCVLKISERTPSALAILENANVLARYASICQQNGIVPIVEPEILPDGDHDLKRCQYVTEKVLAAVYKALSDHHVYLEGTLLKPNMVTPGHACPIKYTPEEIAMATVTALRRTVPPAVPGVTFLSGGQSEEEASFNLNAINRCPLPRPWALTF
modifications: 3xFLAG tag
